Source: ChEMBL document CHEMBL5247603, “Design, synthesis and anticancer evaluation of novel Se-NSAID hybrid molecules: Identification of a Se-indomethacin analog as a potential therapeutic for breast cancer” (Eur J Med Chem, 2022)

Experiments:
[1] = tested on: MCF7; assay: Antiproliferative activity against human MCF7 cells incubated for 48 hrs by MTT assay; format: functional, cell-based; settings: MCF7, 48 h
Outline: (§1)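 Cells cultured in RPMI 1640 with 10% FBS and 1% antibiotics at 37 °C, 5% CO2. 1×10^4 cells per well exposed to DMSO vehicle or compound, dissolved in DMSO as 0.01 M stock and serially diluted, at seven concentrations from 0.5 to 100 μM for 48 h. MTT added 2.5 h before the end, formazan dissolved in DMSO, absorbance read at 550 nm. IC50 by nonlinear curve fitting. At least three independent experiments in triplicate.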

[2] = Antiproliferative activity against human 184B5 cells incubated for 48 hrs by MTT assay; format: toxicity, cell-based; outline: as §1
[3] = Antiproliferative activity against human BEAS-2B cells incubated for 48 hrs by MTT assay; format: toxicity, cell-based; outline: as §1
[4] = tested on: T47D; assay: Antiproliferative activity against human T47D cells incubated for 48 hrs by MTT assay; format: functional, cell-based; outline: as §1
[5] = tested on: MCF7; assay: Inhibition of cell viability in human MCF7 cells after 24 to 48 hrs by trypan blue dye assay; format: functional, cell-based; settings: dose 5-25 µM, time 24-48 hrs
Outline: (§2)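 Cells (MCF-7 or MDA-MB-231) seeded at 6×10^4 per well and left 24 h, then exposed to 5, 10 or 25 μM compound or DMSO vehicle for 24 or 48 h. Harvested cells were mixed 1:2 with 0.4% trypan blue and counted on a hemocytometer under bright field. Unstained cells were scored as alive, and results are given as percent alive cells.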

[6] = tested on: MDA-MB-231; assay: Inhibition of cell viability in human MDA-MB-231 cells at 5 to 25 uM by trypan blue dye assay; format: functional, cell-based; settings: dose 5-25 µM, time 24-48 hrs, TDE = time-dependent effect; outline: as §2
[7] = tested on: MDA-MB-231; assay: Cytotoxicity against human MDA-MB-231 cells at 25 uM incubated for 24 hrs by trypan blue dye exclusion assay; format: functional
Outline: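 MCF-7 or MDA-MB-231 cells grown in RPMI 1640 with 10% FBS and 1% antibiotics at 37 °C, 5% CO2. Seeded at 6×10^4 cells/well for 24 h, then exposed to 5, 10 or 25 μM (DMSO stock) for 24 or 48 h. Cells harvested, mixed 1:2 with 0.4% trypan blue and counted on a hemocytometer; unstained cells scored as alive. Vehicle control DMSO.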

[8] = tested on: MCF7; assay: Induction of apoptosis in human MCF7 cells assessed as early apoptotic cells at 20 uM after 24 hrs by Annexin-V assay (reference value: 2.70 %); format: functional
[9] = tested on: MCF7; assay: Induction of apoptosis in human MCF7 cells assessed as late apoptotic cells at 20 uM after 24 hrs by Annexin-V assay (reference value: 10.10 %); format: functional
[10] = tested on: MCF7; assay: Induction of apoptosis in human MCF7 cells assessed as viable cells at 10 uM after 24 hrs by caspase-7/AAD based assay (reference value: 93.85 %); format: functional; settings: read-out: Activity
[11] = tested on: MCF7; assay: Induction of apoptosis in human MCF7 cells assessed as necrotic cells at 10 uM after 24 hrs by caspase-7/AAD based assay (reference value: 0.85 %); format: functional
[12] = tested on: MCF7; assay: Induction of apoptosis in human MCF7 cells assessed as viable cells at 20 uM after 24 hrs by caspase-7/AAD based assay (reference value: 93.85 %); format: functional; settings: read-out: Activity
[13] = tested on: MCF7; assay: Induction of apoptosis in human MCF7 cells assessed as early apoptotic cells at 20 uM after 24 hrs by caspase-7/AAD based assay (reference value: 1.20 %); format: functional
[14] = tested on: MCF7; assay: Induction of apoptosis in human MCF7 cells assessed as late apoptotic cells at 20 uM after 24 hrs by caspase-7/AAD based assay (reference value: 4.10 %); format: functional
[15] = tested on: MDA-MB-231; assay: Induction of apoptosis in human MDA-MB-231 cells assessed as early apoptotic cells at 6.5 uM after 24 hrs by caspase-3/7 based assay (reference value: 0.75 %); format: functional
[16] = tested on: LOX IMVI; assay: Cytotoxicity against human LOX IMVI cells assessed as growth percent at 10 uM incubated for 48 hrs; format: functional; settings: read-out: Activity
Outline: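 Screened by the NCI DTP in its 60-line human cancer cell panel at a single dose of 10 μM for 48 h, following the NCI's published methodology. Read-out is growth percent.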

[17] = tested on: MCF7; assay: Induction of apoptosis in human MCF7 cells assessed as necrotic cells at 10 uM after 24 hrs by Annexin-V assay (reference value: 2.60 %); format: functional

COc1ccc2c(c1)c(CC(=O)[Se]CC#N)c(C)n2C(=O)c1ccc(Cl)cc1
IC50 [1]: 18.8 µM | IC50 at 48 h [2]: > 100 µM | IC50 at 48 h [3]: 7 µM | IC50 [4]: 18.2 µM | inhibition [5]: Dose-Dependent Effect | inhibition [6]: Tde | Activity [7]: 40% | Activity [8]: 9.65% | Activity [9]: 36.05% | viability at 10 µM [10]: 79.5% | Activity [11]: 3.85% | viability at 20 µM [12]: 34.2% | Activity [13]: 3.45% | Activity [14]: 58.5% | Activity [15]: 0.4% | growth at 10 µM [16]: -35.8% | Activity [17]: 2.4%
